Results taken from ChEMBL document CHEMBL1128260, “3-deaza- and 7-deaza-5'-noraristeromycin and their antiviral properties” (1995).
Values after ≈ are worked out from the molar mass of the structure shown.

Assays:
Assay type in all cases: functional
E6SM [1] = test: The minimum inhibitory concentration required to reduce Vesicular Stomatitis Virus induced cytopathicity by 50% in E6SM cells; details: Homo sapiens
Outline: (§1)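 Confluent cell monolayers in microtiter trays were inoculated with 100 CCID50 of virus and allowed 1 h adsorption, then residual virus was removed. Cultures were incubated with varying compound concentrations (400, 200, 100, ... µg/mL). Cytopathicity was scored once it was complete in the untreated infected controls. The value is the concentration reducing virus-induced cytopathicity by 50%.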

Vero [2] = test: The minimum inhibitory concentration required to reduce forest virus (ATCC VR-67) induced cytopathicity by 50% in Vero cells; details: Chlorocebus sabaeus; outline: as §1
E6SM [3] = test: The minimum inhibitory concentration required to reduce TK HSV-1 (B2006) virus induced cytopathicity by 50% in E6SM cells; details: Homo sapiens; outline: as §1
E6SM [4] = test: Tested for concentration required to cause a microscopically detectable alteration of E6SM cell morphology; details: Homo sapiens; read-out: MIC50
Outline: (§2)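 Confluent E6SM, HeLa, Vero or MDCK cell cultures exposed to varying test-compound concentrations and examined microscopically. The value is the concentration causing a microscopically detectable alteration of normal cell morphology.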

Vero [5] = test: The minimum inhibitory concentration required to reduce Arenavirus (Junin) induced cytopathicity by 50% was measured on Vero cells; details: Chlorocebus sabaeus; outline: as §1
E6SM [6] = test: The minimum inhibitory concentration required to reduce HSV-2(G) virus induced cytopathicity by 50% was measured on E6SM cells; details: Homo sapiens; outline: as §1
Vero [7] = test: The minimum inhibitory concentration required to reduce Sindbis virus ([…]) induced cytopathicity by 50% in Vero cells; details: Chlorocebus sabaeus; outline: as §1
CCRF-CEM [8] = test: The minimum inhibitory concentration required to reduce HIV-1(IIIB) virus induced cytopathicity by 50% was measured on CEM cells; details: Homo sapiens
Outline: (§3)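 CEM cells at 250,000-300,000 cells/mL were infected with HIV-1 (IIIB) or HIV-2 (ROD) at 100 CCID50/mL. The infected suspension was added to serial compound dilutions and incubated 4 days at 37 °C. Cultures were then examined for syncytium (giant cell) formation, and the 50% inhibitory concentration was recorded.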

E6SM [9] = test: The minimum inhibitory concentration required to reduce Vaccinia virus induced cytopathicity by 50% in E6SM cells; details: Homo sapiens; outline: as §1
CCRF-CEM [10] = test: The minimum inhibitory concentration required to reduce HIV-2(ROD) virus induced cytopathicity by 50% was measured on CEM cells; details: Homo sapiens; outline: as §3
CCRF-CEM [11] = test: Tested for concentration required to cause a microscopically detectable alteration of CEM cell morphology; details: Homo sapiens
HeLa [12] = test: The minimum inhibitory concentration required to reduce Vesicular Stomatitis Virus induced cytopathicity by 50% in HeLa cells; details: Homo sapiens; outline: as §1
MDCK [13] = test: The minimum inhibitory concentration required to reduce Influenza B virus induced cytopathicity by 50% was measured on MDCK cells; details: Canis lupus familiaris; outline: as §1
HeLa [14] = test: Tested for concentration required to cause a microscopically detectable alteration of HeLa cell morphology; details: Homo sapiens; read-out: MIC50; outline: as §2
HeLa [15] = test: The minimum inhibitory concentration required to reduce Coxsackie B4 virus induced cytopathicity by 50% in HeLa cells.; details: Homo sapiens; outline: as §1
E6SM [16] = test: The minimum inhibitory concentration required to reduce TK-HSV-1(VMW 1837) virus induced cytopathicity by 50% in E6SM cells; details: Homo sapiens; outline: as §1
MDCK [17] = test: The minimum inhibitory concentration required to reduce Influenza A virus induced cytopathicity by 50% was measured on MDCK cells; details: Canis lupus familiaris; outline: as §1
HeLa [18] = test: The minimum inhibitory concentration required to reduce Polio-1 virus induced cytopathicity by 50% in HeLa cells; details: Homo sapiens; outline: as §1
HEL [19] = test: The minimum inhibitory concentration required to reduce VZV(Oka) virus induced cytopathicity by 50% was measured on HEL cells; details: Homo sapiens; outline: as §1
Vero [20] = test: The minimum inhibitory concentration required to reduce Reo-1 virus (ATCC VR-230) induced cytopathicity by 50% was measured in Vero cells; details: Chlorocebus sabaeus; outline: as §1
HEL [21] = test: Tested for the concentration required to cause a microscopically detectable alteration of HEL cell morphology; details: Homo sapiens; read-out: MIC50
HEL [22] = test: The minimum inhibitory concentration required to reduce CMV(Davis) virus induced cytopathicity by 50% was measured on HEL cells; details: Homo sapiens; outline: as §1
HEL [23] = test: The minimum inhibitory concentration required to reduce TK-VZV(07-1) virus induced cytopathicity by 50% was measured on HEL cells; details: Homo sapiens; outline: as §1
Vero [24] = test: The minimum inhibitory concentration required to reduce Parainfluenza virus type 3(ATCC VR-93) induced cytopathicity by 50% in Vero cells; details: Chlorocebus sabaeus; outline: as §1
MDCK [25] = test: Tested for the concentration required to cause a microscopically detectable alteration of MCDK cell morphology; details: Canis lupus familiaris; read-out: MIC50; outline: as §2
Vero [26] = test: Tested for concentration required to cause a microscopically detectable alteration of Vero cell morphology; details: Chlorocebus sabaeus; read-out: MIC50; outline: as §2
HEL [27] = test: The minimum inhibitory concentration required to reduce VZV(YS) virus induced cytopathicity by 50% was measured on HEL cells; details: Homo sapiens; outline: as §1
E6SM [28] = test: The minimum inhibitory concentration required to reduce HSV-1(KOS) virus induced cytopathicity by 50% was measured on E6SM cells; details: Homo sapiens; outline: as §1
Vero [29] = test: The minimum inhibitory concentration required to reduce Arenavirus (Tacaribe) induced cytopathicity by 50% was measured on Vero cells; details: Chlorocebus sabaeus; outline: as §1
HEL [30] = test: The minimum inhibitory concentration required to reduce CMV(AD-169) virus induced cytopathicity by 50% was measured on HEL cells; details: Homo sapiens; outline: as §1
HEL [31] = test: The minimum inhibitory concentration required to reduce TK-VZV(YS-R) virus induced cytopathicity by 50% was measured on HEL cells; details: Homo sapiens; outline: as §1
[32] = test system: Respiratory syncytial virus; test: The minimum inhibitory concentration required to reduce RSV(Long) virus induced cytopathicity by 50% in HeLa cells; details: human respiratory syncytial virus; outline: as §1

| SMILES | MIC50 (E6SM [1]) | MIC50 (Vero [2]) | minimum cytotoxic concentration (microscopic alteration of cell morphology) (E6SM [4]) | MIC50 (Vero [5]) | MIC50 (E6SM [6]) | MIC50 (Vero [7]) | MIC50 (E6SM [9]) | MIC50 (HeLa [12]) | MIC50 (MDCK [13]) | Minimum cytotoxic concentration (HeLa [14]) | MIC50 (HeLa [15]) | MIC50 (MDCK [17]) | MIC50 (HeLa [18]) | MIC50 (HEL [19]) | MIC50 (Vero [20]) | Minimum cytotoxic concentration (MCC) (HEL [21]) | MIC50 (HEL [22]) | MIC50 (Vero [24]) | Minimum cytotoxic concentration (MDCK [25]) | Minimum cytotoxic concentration (Vero [26]) | further results |
| --- | --- | --- | --- | --- | --- | --- | --- | --- | --- | --- | --- | --- | --- | --- | --- | --- | --- | --- | --- | --- | --- |
| Nc1ncnc2c1ccn2[C@H]1C[C@@H](O)[C@H](O)[C@@H]1O | 70 µg/mL (≈ 280 µM) | > 200 µg/mL | > 400 µg/mL | > 20 µg/mL | > 400 µg/mL | > 200 µg/mL | 150 µg/mL (≈ 599 µM) | 300 µg/mL (≈ 1200 µM) | > 200 µg/mL | > 400 µg/mL | > 400 µg/mL | > 200 µg/mL | > 400 µg/mL | > 40 µg/mL | > 200 µg/mL | > 200 µg/mL | > 40 µg/mL | 100 µg/mL (≈ 400 µM) | > 200 µg/mL | > 400 µg/mL | MIC50 (E6SM [3]): 300 µg/mL (≈ 1200 µM); MIC50 (CCRF-CEM [8]): > 500 µg/mL; MIC50 (CCRF-CEM [10]): > 500 µg/mL; MIC50 (CCRF-CEM [11]): > 500 µg/mL; MIC50 (E6SM [16]): 300 µg/mL (≈ 1200 µM); MIC50 (HEL [23]): > 40 µg/mL; MIC50 (HEL [27]): > 40 µg/mL; MIC50 (E6SM [28]): 300 µg/mL (≈ 1200 µM); MIC50 (Vero [29]): > 20 µg/mL; MIC50 (HEL [30]): > 40 µg/mL; MIC50 (HEL [31]): > 40 µg/mL; MIC50 [32]: 100 µg/mL (≈ 400 µM) |
| Nc1nccc2c1ncn2C1CC(O)C(O)C1O (single isomer, unassigned; (-)) | 0.7 µg/mL (≈ 2.8 µM) | > 200 µg/mL | > 400 µg/mL | > 40 µg/mL | > 400 µg/mL | > 200 µg/mL | 0.4 µg/mL (≈ 1.6 µM) | 2 µg/mL (≈ 7.99 µM) | > 200 µg/mL | > 400 µg/mL | > 400 µg/mL | 150 µg/mL (≈ 599 µM) | > 400 µg/mL | > 40 µg/mL | 7 µg/mL (≈ 28 µM) | > 200 µg/mL | > 40 µg/mL | 1 µg/mL (≈ 4 µM) | > 200 µg/mL | > 200 µg/mL | MIC50 (E6SM [3]): 300 µg/mL (≈ 1200 µM); MIC50 (CCRF-CEM [8]): > 20 µg/mL; MIC50 (CCRF-CEM [10]): > 20 µg/mL; MIC50 (CCRF-CEM [11]): 27 µg/mL (≈ 108 µM); MIC50 (E6SM [16]): 300 µg/mL (≈ 1200 µM); MIC50 (HEL [23]): > 30 µg/mL; MIC50 (HEL [27]): > 40 µg/mL; MIC50 (E6SM [28]): > 400 µg/mL; MIC50 (Vero [29]): > 40 µg/mL; MIC50 (HEL [30]): > 40 µg/mL; MIC50 (HEL [31]): > 40 µg/mL; MIC50 [32]: > 150 µg/mL |
| Nc1ncnc2c1ncn2[C@@H]1C=C(CO)[C@@H](O)[C@H]1O [NEOPLANOCIN A] | 2 µg/mL (≈ 7.6 µM) | 7 µg/mL (≈ 26.6 µM) | 100 µg/mL | 1 µg/mL (≈ 3.8 µM) | > 100 µg/mL | 2 µg/mL (≈ 7.6 µM) | 0.2 µg/mL (≈ 0.76 µM) | 2 µg/mL (≈ 7.6 µM) | > 4 µg/mL | 1 µg/mL | > 40 µg/mL | 0.3 µg/mL (≈ 1.14 µM) | > 40 µg/mL | 4 µg/mL (≈ 15.2 µM) | 0.7 µg/mL (≈ 2.66 µM) | 20 µg/mL | 0.4 µg/mL (≈ 1.52 µM) | 0.2 µg/mL (≈ 0.76 µM) | 4 µg/mL | 40 µg/mL | MIC50 (E6SM [3]): 20 µg/mL (≈ 76 µM); MIC50 (E6SM [16]): 70 µg/mL (≈ 266 µM); MIC50 (HEL [23]): 4 µg/mL (≈ 15.2 µM); MIC50 (HEL [27]): 5 µg/mL (≈ 19 µM); MIC50 (E6SM [28]): 70 µg/mL (≈ 266 µM); MIC50 (Vero [29]): 1 µg/mL (≈ 3.8 µM); MIC50 (HEL [30]): 0.6 µg/mL (≈ 2.28 µM); MIC50 (HEL [31]): 3 µg/mL (≈ 11.4 µM); MIC50 [32]: > 1.2 µg/mL |
| Nc1ncnc2c1ncn2[C@@H]1C[C@H](O)[C@@H](O)[C@H]1O [NORARISTEROMYCIN] | 0.1 µg/mL (≈ 0.398 µM) | > 400 µg/mL | > 400 µg/mL | 6 µg/mL (≈ 23.9 µM) | > 400 µg/mL | > 400 µg/mL | 0.04 µg/mL (≈ 0.159 µM) | 0.2 µg/mL (≈ 0.796 µM) | > 100 µg/mL | > 400 µg/mL | > 400 µg/mL | > 100 µg/mL | > 400 µg/mL | > 50 µg/mL | 0.7 µg/mL (≈ 2.79 µM) | 50 µg/mL | 0.03 µg/mL (≈ 0.119 µM) | 0.07 µg/mL (≈ 0.279 µM) | > 400 µg/mL | > 400 µg/mL | MIC50 (CCRF-CEM [8]): > 0.16 µg/mL; MIC50 (CCRF-CEM [10]): > 0.16 µg/mL; MIC50 (CCRF-CEM [11]): 0.4 µg/mL (≈ 1.59 µM); MIC50 (HEL [27]): > 50 µg/mL; MIC50 (E6SM [28]): > 400 µg/mL; MIC50 (Vero [29]): 8 µg/mL (≈ 31.8 µM); MIC50 (HEL [30]): 0.01 µg/mL (≈ 0.0398 µM); MIC50 [32]: > 200 µg/mL |
